Source: ChEMBL document CHEMBL3259749, “Design, synthesis and evaluation of novel 2,5,6-trisubstituted benzimidazoles targeting FtsZ as antitubercular agents” (Bioorg Med Chem, 2014)
pIC50, pKd: −log10 of the molar value. Converted amounts (≈) assume the structure as drawn. The source made the active and inactive calls. No cut-off for these calls is given here.

Assays:
[1] = tested on: Mycobacterium tuberculosis; assay: Antimycobacterial activity against Mycobacterium tuberculosis H37Rv assessed as growth inhibition at 1 ug/ml after 7 days incubation by Alamar Blue staining-based broth microdilution assay; format: functional; details: 168 h, read-out: GI
Vero = assay: Cytotoxicity against African green monkey Vero cells […] by MTT assay; format: cell-based; details: Chlorocebus sabaeus
[2] = tested on: Mycobacterium tuberculosis; assay: Inhibition of Mycobacterium tuberculosis FtsZ polymerization assessed as 90 degrees light scattering by fluorescence system
Outline: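 His-tagged Mtb-FtsZ at 15 μM, Ni-resin and size-exclusion purified, preincubated with DMSO-stocked compound for up to 300 s. Buffer was 50 mM MES pH 6.5, 100 mM KCl, 5 mM MgCl2. Polymerization started with 100 μM GTP. 90° light scattering recorded at 30 °C, excitation/emission 400 nm, for up to 30 min.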

[3] = tested on: Mycobacterium tuberculosis; assay: Antimycobacterial activity against Mycobacterium tuberculosis H37Rv assessed as growth inhibition after 7 days incubation by Alamar Blue staining-based broth microdilution assay; format: functional; details: 168 h
Outline: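 Mid-log Mtb H37Rv grown in 7H9 with 10% OADC and 0.05% Tween-80, added to 2-fold serial dilutions of DMSO-stocked compound at OD600 0.005. Incubated 6 days at 37 °C, then Alamar Blue added for a further 24 h at 37 °C. Colour change read by eye; MIC99 taken in triplicate.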

[4] = tested on: Mycobacterium tuberculosis; assay: Inhibition of Mycobacterium tuberculosis FtsZ polymerization assessed as reduction in length, density and aggregation of polymer at 40 to 80 uM by Transmission electron microscopy in presence of 25 uM GTP
Outline: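 Mtb-FtsZ at 5 μM, Ni-NTA purified, held 15 min on ice with ethanol-stocked compound in 50 mM MES pH 6.5, 5 mM MgCl2, 100 mM KCl. GTP added to 25 μM final, then 30 min at 37 °C. Sample diluted 2-fold, negatively stained with 1% uranyl acetate on carbon-coated grids, imaged at 80 kV at 23,000x and 49,000x.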

[5] = Binding affinity to Mycobacterium tuberculosis FtsZ assessed as fluorescence intensity at emission maximum 427.9 nm
Outline: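 Fluorescence of compound held at 100 μM, titrated with His-tagged Mtb-FtsZ expressed in E. coli BL21(DE3). FtsZ was Ni-resin purified and dialysed into Tris storage buffer. Run in 50 mM MES, 100 mM KCl, 5 mM MgCl2, with no GTP. Excitation 316 nm, emission 427.9 nm. Kd obtained by fitting ΔF = (ΔFmax × L)/(Kd + L).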

Row | SMILES | inhibition of growth at 1 µg/mL [1] [%] | pIC50 (Vero) | MIC [3] [µg/mL] | also measured
1 | O=S(=O)(Nc1cc2nc(C3CCCCC3)[nH]c2cc1Sc1ccc(F)cc1)c1ccccc1 | 30 |  |  | 
2 | O=C(Nc1cc2nc(C3CCCCC3)[nH]c2cc1Oc1ccc(F)cc1)c1ccc(F)cc1F | 44 | < 3.70 | 12.5 (≈ 26.9 µM) | inhibition [2]: Dose-dependent effect
3 | CCCOC(=O)Nc1cc2nc(C3CCCCC3)[nH]c2cc1Sc1ccc(F)cc1 | 46 |  |  | 
4 | C=CCCC(=O)Nc1cc2nc(C3CCCCC3)[nH]c2cc1Sc1ccc(F)cc1 | 41 |  |  | 
5 | CC(C)(C)c1ccc(C(=O)Nc2cc3nc(C4CCCCC4)[nH]c3cc2SCc2ccccc2)cc1 | 52 | < 3.70 | 12.5 (≈ 25.1 µM) | 
6 | CC(C)(C)c1ccc(C(=O)Nc2cc3nc(C4CCCCC4)[nH]c3cc2Sc2ccccc2)cc1 | 42 |  |  | 
7 | Cc1ccc(C(=O)Nc2cc3nc(C4CCCCC4)[nH]c3cc2Oc2ccc(F)cc2)cc1 | 36 | 4.59 | 1.56 (≈ 3.52 µM) | 
8 | C=CCCC(=O)Nc1cc2nc(C3CCCCC3)[nH]c2cc1Oc1ccc(F)cc1 | 54 | < 3.70 | 12.5 (≈ 30.7 µM) | 
9 | CCCCOC(=O)Nc1cc2nc(C3CCCCC3)[nH]c2cc1N(CC)CC |  |  | 0.78 (≈ 2.02 µM) | 
10 | CCCCSc1cc2[nH]c(C3CCCCC3)nc2cc1NC(=O)CCc1ccccc1 | 33 |  |  | 
11 | CCCCSc1cc2[nH]c(C3CCCCC3)nc2cc1NS(=O)(=O)c1ccccc1 | 42 |  |  | 
12 | CCCCSc1cc2[nH]c(C3CCCCC3)nc2cc1NC(=O)c1ccc(C)cc1 | 53 | < 3.70 |  | 
13 | CCN(CC)c1cc2[nH]c(C3CCCCC3)nc2cc1NC(=O)c1ccc(OC)cc1 |  |  | 3.1 (≈ 7.37 µM) | 
14 | CCOc1cc2[nH]c(C3CCCCC3)nc2cc1NC(=O)c1ccc(C)cc1 | 65 |  |  | 
15 | CCCCSc1cc2[nH]c(C3CCCCC3)nc2cc1NC(=O)c1ccc(C(C)(C)C)cc1 | 45 |  |  | 
16 | C=CCCC(=O)Nc1cc2nc(C3CCCCC3)[nH]c2cc1Sc1ccccc1 | 56 |  |  | 
17 | CCCCSc1cc2[nH]c(C3CCCCC3)nc2cc1NC(=O)OCCC | 38 | 4.12 | 1.25 (≈ 3.21 µM) | 
18 | CCCCOC(=O)Nc1cc2nc(C3CCCCC3)[nH]c2cc1N1CCCC1 |  |  | 0.39 (≈ 1.01 µM) | 
19 | C=CCCC(=O)Nc1cc2nc(C3CCCCC3)[nH]c2cc1SCCCC | 52 |  |  | 
20 | CCCCSc1cc2[nH]c(C3CCCCC3)nc2cc1NC(=O)c1ccc(F)cc1F | 51 | < 3.70 | 1.25 (≈ 2.82 µM) | 
21 | Cc1ccc(C(=O)Nc2cc3nc(C4CCCCC4)[nH]c3cc2Sc2ccccc2)cc1 | 31 | 5.20 | 6.25 (≈ 14.2 µM) | 
22 | C=CCCC(=O)Nc1cc2nc(C3CCCCC3)[nH]c2cc1SCc1ccccc1 | 64 |  |  | 
23 | CCCCOC(=O)Nc1cc2nc(C3CCCCC3)[nH]c2cc1Oc1ccc(F)cc1 |  | 4.22 | 0.63 (≈ 1.48 µM) | inhibition [4]: Active; pKd [5]: 5.88; inhibition [2]: Dose-dependent effect
24 | O=S(=O)(Nc1cc2nc(C3CCCCC3)[nH]c2cc1SCc1ccccc1)c1ccccc1 | 30 |  |  | 
25 | CCCOC(=O)Nc1cc2nc(C3CCCCC3)[nH]c2cc1SCc1ccccc1 | 28 |  |  | 
26 | C=CCCC(=O)Nc1cc2nc(C3CCCCC3)[nH]c2cc1OCCCC | 28 |  |  | 
27 | COc1ccc(C(=O)Nc2cc3nc(C4CCCCC4)[nH]c3cc2Oc2ccc(F)cc2)cc1 |  | 4.40 | 3.13 (≈ 6.81 µM) | 
